Data reported in ChEMBL document CHEMBL4229493, “Synthesis and anticancer activity studies of indolylisoxazoline analogues” (Bioorg Med Chem Lett, 2018).
pIC50: −log10 of the molar value. The source made the active and inactive calls. The rule behind the calls is not given here.

What was measured:
Type in all cases: functional, cell-based
[1] = tested on: NCI-H460; assay: Antiproliferative activity against human NCI-H460 cells
[2] = tested on: BXPC-3; assay: Growth inhibition of human BxPC3 cells after 48 hrs by MTT assay; details: BXPC-3, 48 h
[3] = tested on: MDA-MB-231; assay: Growth inhibition of human MDA-MB-231 cells after 48 hrs by MTT assay; details: MDA-MB-231, 48 h
[4] = tested on: LNCaP C4-2; assay: Growth inhibition of human C4-2 cells after 48 hrs by MTT assay; details: LNCaP C4-2, 48 h
[5] = tested on: CWR22R; assay: Growth inhibition of human 22Rv1 cells after 48 hrs by MTT assay; details: 22Rv1, 48 h
[6] = tested on: PC-3; assay: Growth inhibition of human PC3 cells after 48 hrs by MTT assay; details: PC-3, 48 h
[7] = tested on: HEK293; assay: Growth inhibition of HEK293 cells after 48 hrs by MTT assay; details: Homo sapiens, HEK293, 48 h
[8] = tested on: LNCaP C4-2; assay: Induction of ROS generation in human C4-2 cells at 10 uM after 48 hrs by H2-DCF-DA staining based inverted fluorescent microscopic method
Outline: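 C4-2 cells left untreated or exposed 48 h to compound at 10 μM. H2O2 (10 μM) was the positive control. Intracellular ROS was stained with DCFDA and fluorescence quantified.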

[9] = tested on: LNCaP C4-2; assay: Antimigratory activity against human C4-2 cells at 10 uM after 12 to 48 hrs by wound healing assay
Outline: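 A scratch was made in a C4-2 monolayer. Cells were incubated further for 12, 24 and 48 h, then fixed and imaged to follow migration into the wound.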

[10] = tested on: LNCaP C4-2; assay: Induction of apoptosis in human C4-2 cells assessed as nuclear fragmentation at 3.5 uM after 48 hrs by acridine orange/ethidium bromide staining based inverted fluorescent microscopic method
Outline: (§1)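 C4-2 cells were incubated 48 h with compound, alongside untreated controls. They were then stained with acridine orange (live and dead cells) and ethidium bromide (dead cells only). Nuclear morphology was scored for red fragmented nuclei as apoptosis versus necrosis.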

[11] = tested on: LNCaP C4-2; assay: Induction of apoptosis in human C4-2 cells assessed as PARP cleavage at 3.5 uM after 48 hrs by Western blot analysis
[12] = tested on: LNCaP C4-2; assay: Induction of apoptosis in human C4-2 cells assessed as DNA fragmentation by measuring DNA ladder formation at 10 uM after 48 hrs by agarose gel electrophoresis method
[13] = tested on: LNCaP C4-2; assay: Induction of apoptosis in human C4-2 cells assessed as nuclear fragmentation at 2.5 uM after 48 hrs by acridine orange/ethidium bromide staining based inverted fluorescent microscopic method; outline: as §1
[14] = tested on: LNCaP C4-2; assay: Induction of apoptosis in human C4-2 cells assessed as PARP cleavage at 2.5 uM after 48 hrs by Western blot analysis
[15] = tested on: Prostatic carcinoma cell; assay: Cytotoxicity against human prostate cancer cells

| Structure (SMILES) | pIC50 [1] | pIC50 [2] | pIC50 [3] | pIC50 [4] | pIC50 [5] | pIC50 [6] | pIC50 [7] | Activity [8] | Activity [9] | Activity [10] | Activity [11] | Activity [12] | Activity [13] | Activity [14] | pIC50 [15] |
| --- | --- | --- | --- | --- | --- | --- | --- | --- | --- | --- | --- | --- | --- | --- | --- |
| COc1cc(-c2cnc(-c3ccc4c(ccn4C)c3)o2)cc(OC)c1OC | 8.21 | – | – | – | – | – | – | – | – | – | – | – | – | – | – |
| Cc1[nH]c2ccccc2c1C1CC(c2ccncc2)=NO1 (stereo not given) | – | 4.02 | 4.58 | 4.35 | 4.76 | 4.67 | < 4.00 | – | – | – | – | – | – | – | – |
| OO | – | – | – | – | – | – | – | Active | – | – | – | – | – | – | – |
| COc1ccc2[nH]cc(C3CC(c4cc(OC)c(OC)c(OC)c4)=NO3)c2c1 (stereo not given) | – | < 4.00 | 4.59 | 4.15 | 4.95 | 4.37 | 4.34 | – | – | – | – | – | – | – | – |
| COc1ccc2c(C3CC(c4ccncc4)=NO3)c[nH]c2c1 (stereo not given) | – | 5.02 | 5.13 | 5.46 | 4.79 | 4.98 | 5.38 | inactive | Active | Active | Active | Active | – | – | – |
| COc1ccc2[nH]cc(C3CC(c4ccncc4)=NO3)c2c1 (stereo not given) | – | 4.16 | < 4.00 | < 4.00 | 4.45 | < 4.00 | < 4.00 | – | – | – | – | – | – | – | – |
| Fc1ccc2c(C3CC(c4ccncc4)=NO3)c[nH]c2c1 (stereo not given) | – | 5.02 | 5.30 | 5.10 | 5.44 | 4.89 | 5.02 | – | – | – | – | – | – | – | – |
| COc1cc(C2=NOC(c3c[nH]c4ccccc34)C2)cc(OC)c1OC (stereo not given) | – | 4.87 | 4.93 | 5.30 | 5.35 | 4.81 | 5.30 | – | – | – | – | – | – | – | – |
| c1ccc2c(C3CC(c4ccncc4)=NO3)c[nH]c2c1 (stereo not given) | – | 4.52 | 4.71 | 4.89 | < 4.00 | < 4.00 | < 4.00 | – | – | – | – | – | – | – | – |
| COc1ccc2c(C3CC(c4ccncc4)=NO3)cn(Cc3ccc(Cl)cc3)c2c1 (stereo not given) | – | < 4.00 | < 4.00 | < 4.00 | 4.76 | 4.02 | 4.43 | – | – | – | – | – | – | – | – |
| Cc1c(C2CC(c3ccncc3)=NO2)c2ccccc2n1Cc1ccc(Cl)cc1 (stereo not given) | – | 4.87 | 5.18 | 5.60 | 5.08 | 4.95 | 5.60 | inactive | Active | – | – | Active | Active | Active | – |
| Clc1ccc(Cn2cc(C3CC(c4ccncc4)=NO3)c3ccccc32)cc1 (stereo not given) | – | < 4.00 | 4.86 | 4.94 | 5.02 | 4.59 | 4.99 | – | – | – | – | – | – | – | – |
| c1ccc2c(C3CC(c4ccc5c(c4)OCO5)=NO3)c[nH]c2c1 (stereo not given) | – | 4.57 | 4.58 | 4.80 | < 4.00 | < 4.00 | < 4.00 | – | – | – | – | – | – | – | – |
| COc1cccc2c1C(=O)c1c(O)c3c(c(O)c1C2=O)C[C@@](O)(C(=O)CO)C[C@@H]3O[C@H]1C[C@H](N)[C@H](O)[C@H](C)O1 [DOXORUBICIN] | – | 5.04 | – | 5.49 | – | 5.02 | 5.41 | – | – | – | – | – | – | – | – |
| COc1ccc2c(c1)c(C1CC(c3ccncc3)=NO1)cn2Cc1ccc(Cl)cc1 (stereo not given) | – | < 4.00 | 4.59 | < 4.00 | 4.97 | 4.26 | 4.85 | – | – | – | – | – | – | – | – |
| COc1cc(-c2nnc(-c3cn(C)c4ccccc34)[nH]2)cc(OC)c1OC | – | – | – | – | – | – | – | – | – | – | – | – | – | – | 6.10 |
| COc1ccc(C2=NOC(c3c[nH]c4ccccc34)C2)cc1OC (stereo not given) | – | < 4.00 | < 4.00 | 4.18 | 4.78 | 4.15 | < 4.00 | – | – | – | – | – | – | – | – |
